Measurements as given in ChEMBL document CHEMBL1629439, “High-throughput identification of antibacterials against methicillin-resistant Staphylococcus aureus (MRSA) and the transglycosylase” (Bioorg Med Chem, 2010).
In brackets after ≈: the same amount, converted by molar mass.

Columns and labels:
[1] = test system: Stenotrophomonas maltophilia; assay: Antimicrobial activity against Stenotrophomonas maltophilia ATCC 13637 after 18 to 24 hrs by alamar blue assay; assay type: functional; settings: Stenotrophomonas maltophilia, ATCC 13637; read-out: MIC
How it was run: (§1)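 Broth microdilution per NCCLS in Mueller-Hinton broth, 8-point twofold dilutions, 384-well format. Exponential-phase cells at 5 × 10^5 cells/ml incubated with compound 18–24 h at 37 °C, then 20% Alamar blue added and fluorescence read. MIC90 taken as the lowest concentration preventing at least 90% bacterial growth.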

Staphylococcus aureus [2] = assay: Antimicrobial activity against methicillin-resistant Staphylococcus aureus ATCC 33592 after 18 to 24 hrs by alamar blue assay; assay type: functional; settings: Staphylococcus aureus, ATCC 33592; read-out: MIC
How it was run: (§2)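 Broth microdilution per NCCLS standard, Mueller-Hinton broth, 8-point twofold dilutions; exponentially growing cells at 5 10^5 cells/ml with compound, 18–24 h at 37 C; 20% Alamar blue added, fluorescence read; MIC90 taken as lowest concentration preventing at least 90% growth.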

Escherichia coli = assay: Antimicrobial activity against Escherichia coli ATCC […] after 18 to 24 hrs by alamar blue assay; assay type: functional; settings: Escherichia coli; read-out: MIC; how it was run: as §1
Pseudomonas aeruginosa = assay: Antimicrobial activity against Pseudomonas aeruginosa ATCC 25619 after 18 to 24 hrs by alamar blue assay; assay type: functional; settings: Pseudomonas aeruginosa, ATCC 25619; read-out: MIC; how it was run: as §1
Acinetobacter baumannii = assay: Antimicrobial activity against Acinetobacter baumannii ATCC 49139 after 18 to 24 hrs by alamar blue assay; assay type: functional; settings: Acinetobacter baumannii, ATCC 49139; read-out: MIC; how it was run: as §1
Serratia marcescens = assay: Antimicrobial activity against Serratia marcescens ATCC 14756 after 18 to 24 hrs by alamar blue assay; assay type: functional; settings: Serratia marcescens, ATCC 14756; read-out: MIC; how it was run: as §1
Staphylococcus aureus [3] = assay: Antimicrobial activity against methicillin-resistant Staphylococcus aureus isolate NTUH4722 after 18 to 24 hrs by alamar blue assay; assay type: functional; how it was run: as §2
Bacillus subtilis = assay: Antimicrobial activity against Bacillus subtilis ATCC 23857 after 18 to 24 hrs by alamar blue assay; assay type: functional; how it was run: as §1
[4] = Inhibition of transglycosylase assessed as inhibition of NBD- labelled lipid II polymerization
How it was run: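 100 µM NBD-labelled lipid II incubated 30 min with full-length PBP (EC, SA or Mtb) and 10 ng/µl N-acetylmuramidase in 50 mM Tris-HCl pH 8.0, 10 mM MgCl2, 0.1% Triton X-100, 10% DMSO, 15% MeOH. Supernatant run on anion-exchange HPLC with 20 mM–0.5 M ammonium acetate gradient. Inhibition calculated from substrate peak-area percentage. IC50 determined. S. aureus strains share one SA enzyme.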

Staphylococcus aureus [5] = assay: Antimicrobial activity against oxacillin- and methicillin-resistant Staphylococcus aureus isolate Sa-OXA-R2 after 18 to 24 hrs by alamar blue assay; assay type: functional; how it was run: as §2
[6] = test system: Mycolicibacterium smegmatis; assay: Antimicrobial activity against Mycobacterium smegmatis BCRC 11565 after 18 to 24 hrs by alamar blue assay; assay type: functional; settings: Mycolicibacterium smegmatis, BCRC 11565; read-out: MIC; how it was run: as §1
Staphylococcus aureus [7] = assay: Antimicrobial activity against Staphylococcus aureus ATCC 29213 after 18 to 24 hrs by alamar blue assay

## O=C(Nc1ccc(Oc2ccc(Cl)cc2)c(Cl)c1)c1cc(Br)cc(Br)c1O
[1]
  MIC: 16 µg/mL (≈ 30.1 µM)
Staphylococcus aureus [2]
  MIC: 0.25 µg/mL (≈ 0.47 µM)
Escherichia coli
  MIC: 8 µg/mL (≈ 15 µM)
Pseudomonas aeruginosa
  MIC: 16 µg/mL (≈ 30.1 µM)
Acinetobacter baumannii
  MIC: 16 µg/mL (≈ 30.1 µM)
Serratia marcescens
  MIC: 16 µg/mL (≈ 30.1 µM)
Staphylococcus aureus [3]
  MIC: 0.25 µg/mL (≈ 0.47 µM)
Bacillus subtilis
  MIC: < 0.03 µg/mL
[4]
  IC90: 100 µM
Staphylococcus aureus [5]
  MIC: 0.5 µg/mL (≈ 0.94 µM)
[6]
  MIC: 0.5 µg/mL (≈ 0.94 µM)
Staphylococcus aureus [7]
  MIC: 0.5 µg/mL (≈ 0.94 µM)

## O=C(Nc1ccc(NS(=O)(=O)c2ccc(Cl)cc2)cc1Cl)c1cc(Cl)ccc1O
[1]
  MIC: 16 µg/mL (≈ 33.9 µM)
Staphylococcus aureus [2]
  MIC: 32 µg/mL (≈ 67.8 µM)
Escherichia coli
  MIC: 8 µg/mL (≈ 17 µM)
Pseudomonas aeruginosa
  MIC: 16 µg/mL (≈ 33.9 µM)
Acinetobacter baumannii
  MIC: 16 µg/mL (≈ 33.9 µM)
Serratia marcescens
  MIC: 16 µg/mL (≈ 33.9 µM)
Staphylococcus aureus [3]
  MIC: ≤ 0.03 µg/mL
Bacillus subtilis
  MIC: < 0.03 µg/mL
[4]
  IC90: > 100 µM
Staphylococcus aureus [5]
  MIC: ≤ 0.03 µg/mL
[6]
  MIC: 0.5 µg/mL (≈ 1.06 µM)
Staphylococcus aureus [7]
  MIC: 16 µg/mL (≈ 33.9 µM)

## Cc1ccc(C)c(C(=O)c2cc(NC(=O)c3cc(Br)cc(Br)c3O)ccc2Oc2ccc(Cl)cc2)c1
[1]
  MIC: 16 µg/mL (≈ 25.4 µM)
Staphylococcus aureus [2]
  MIC: 32 µg/mL (≈ 50.8 µM)
Escherichia coli
  MIC: 8 µg/mL (≈ 12.7 µM)
Pseudomonas aeruginosa
  MIC: 16 µg/mL (≈ 25.4 µM)
Acinetobacter baumannii
  MIC: 16 µg/mL (≈ 25.4 µM)
Serratia marcescens
  MIC: 16 µg/mL (≈ 25.4 µM)
Staphylococcus aureus [3]
  MIC: ≤ 0.03 µg/mL
Bacillus subtilis
  MIC: < 0.03 µg/mL
[4]
  IC90: > 100 µM
Staphylococcus aureus [5]
  MIC: ≤ 0.03 µg/mL
[6]
  MIC: 0.5 µg/mL (≈ 0.794 µM)
Staphylococcus aureus [7]
  MIC: 8 µg/mL (≈ 12.7 µM)

## O=C(c1ccccc1)c1cc(NC(=O)c2cc(Br)cc(Br)c2O)ccc1Cl
[1]
  MIC: 16 µg/mL (≈ 31.4 µM)
Staphylococcus aureus [2]
  MIC: 1 µg/mL (≈ 1.96 µM)
Escherichia coli
  MIC: 8 µg/mL (≈ 15.7 µM)
Pseudomonas aeruginosa
  MIC: 16 µg/mL (≈ 31.4 µM)
Acinetobacter baumannii
  MIC: 16 µg/mL (≈ 31.4 µM)
Serratia marcescens
  MIC: 16 µg/mL (≈ 31.4 µM)
Staphylococcus aureus [3]
  MIC: 2 µg/mL (≈ 3.92 µM)
Bacillus subtilis
  MIC: < 0.03 µg/mL
[4]
  IC90: 100 µM
Staphylococcus aureus [5]
  MIC: 1 µg/mL (≈ 1.96 µM)
[6]
  MIC: 0.5 µg/mL (≈ 0.981 µM)
Staphylococcus aureus [7]
  MIC: 1 µg/mL (≈ 1.96 µM)

## O=C(c1ccc(Cl)cc1)c1cc(NC(=O)c2cc(Br)cc(Br)c2O)ccc1Br
[1]
  MIC: 16 µg/mL (≈ 27.2 µM)
Staphylococcus aureus [2]
  MIC: ≤ 2 µg/mL
Escherichia coli
  MIC: 8 µg/mL (≈ 13.6 µM)
Pseudomonas aeruginosa
  MIC: 16 µg/mL (≈ 27.2 µM)
Acinetobacter baumannii
  MIC: 16 µg/mL (≈ 27.2 µM)
Serratia marcescens
  MIC: 16 µg/mL (≈ 27.2 µM)
Staphylococcus aureus [3]
  MIC: ≤ 0.03 µg/mL
Bacillus subtilis
  MIC: < 0.03 µg/mL
[4]
  IC90: 100 µM
Staphylococcus aureus [5]
  MIC: ≤ 0.03 µg/mL
[6]
  MIC: 0.5 µg/mL (≈ 0.85 µM)
Staphylococcus aureus [7]
  MIC: ≤ 2 µg/mL

## O=C(Nc1ccc(Sc2nc3ccccc3s2)c(Cl)c1)c1cc(Br)cc(Br)c1O
[1]
  MIC: 16 µg/mL (≈ 28 µM)
Staphylococcus aureus [2]
  MIC: ≤ 2 µg/mL
Escherichia coli
  MIC: 8 µg/mL (≈ 14 µM)
Pseudomonas aeruginosa
  MIC: 16 µg/mL (≈ 28 µM)
Acinetobacter baumannii
  MIC: 16 µg/mL (≈ 28 µM)
Serratia marcescens
  MIC: 16 µg/mL (≈ 28 µM)
Staphylococcus aureus [3]
  MIC: ≤ 0.03 µg/mL
Bacillus subtilis
  MIC: < 0.03 µg/mL
[4]
  IC90: 100 µM
Staphylococcus aureus [5]
  MIC: ≤ 0.03 µg/mL
[6]
  MIC: 0.5 µg/mL (≈ 0.876 µM)
Staphylococcus aureus [7]
  MIC: 4 µg/mL (≈ 7.01 µM)

## O=C(Nc1ccc(Oc2cc3ccccc3cc2Cl)c(Cl)c1)c1cc(Cl)cc(I)c1O
[1]
  MIC: 16 µg/mL (≈ 27.4 µM)
Staphylococcus aureus [2]
  MIC: ≤ 2 µg/mL
Escherichia coli
  MIC: 8 µg/mL (≈ 13.7 µM)
Pseudomonas aeruginosa
  MIC: 16 µg/mL (≈ 27.4 µM)
Acinetobacter baumannii
  MIC: 16 µg/mL (≈ 27.4 µM)
Serratia marcescens
  MIC: 16 µg/mL (≈ 27.4 µM)
Staphylococcus aureus [3]
  MIC: ≤ 0.03 µg/mL
Bacillus subtilis
  MIC: < 0.03 µg/mL
[4]
  IC90: > 100 µM
Staphylococcus aureus [5]
  MIC: ≤ 0.03 µg/mL
[6]
  MIC: 0.5 µg/mL (≈ 0.855 µM)
Staphylococcus aureus [7]
  MIC: 4 µg/mL (≈ 6.84 µM)

## O=C(Nc1ccc(Oc2ccc(Cl)c3cccnc23)c(Br)c1)c1cc(Br)cc(Br)c1O
[1]
  MIC: 16 µg/mL (≈ 25.5 µM)
Staphylococcus aureus [2]
  MIC: 16 µg/mL (≈ 25.5 µM)
Escherichia coli
  MIC: 8 µg/mL (≈ 12.7 µM)
Pseudomonas aeruginosa
  MIC: 16 µg/mL (≈ 25.5 µM)
Acinetobacter baumannii
  MIC: 16 µg/mL (≈ 25.5 µM)
Serratia marcescens
  MIC: 16 µg/mL (≈ 25.5 µM)
Staphylococcus aureus [3]
  MIC: ≤ 0.03 µg/mL
Bacillus subtilis
  MIC: < 0.03 µg/mL
[4]
  IC90: 50 µM
Staphylococcus aureus [5]
  MIC: ≤ 0.03 µg/mL
[6]
  MIC: 0.5 µg/mL (≈ 0.797 µM)
Staphylococcus aureus [7]
  MIC: 32 µg/mL (≈ 51 µM)

## O=C(c1ccc(Cl)cc1)c1ccc(NC(=O)c2cc(Br)cc(Br)c2O)cc1Cl
[1]
  MIC: 16 µg/mL (≈ 29.4 µM)
Staphylococcus aureus [2]
  MIC: 4 µg/mL (≈ 7.35 µM)
Escherichia coli
  MIC: 8 µg/mL (≈ 14.7 µM)
Pseudomonas aeruginosa
  MIC: 16 µg/mL (≈ 29.4 µM)
Acinetobacter baumannii
  MIC: 16 µg/mL (≈ 29.4 µM)
Serratia marcescens
  MIC: 16 µg/mL (≈ 29.4 µM)
Staphylococcus aureus [3]
  MIC: ≤ 0.03 µg/mL
Bacillus subtilis
  MIC: < 0.03 µg/mL
[4]
  IC90: 100 µM
Staphylococcus aureus [5]
  MIC: ≤ 0.03 µg/mL
[6]
  MIC: 0.5 µg/mL (≈ 0.919 µM)
Staphylococcus aureus [7]
  MIC: ≤ 2 µg/mL

## O=C(c1ccc(NC(=O)c2cc(Br)cc(Br)c2O)c(Cl)c1)c1cccs1
[1]
  MIC: 16 µg/mL (≈ 31 µM)
Staphylococcus aureus [2]
  MIC: 4 µg/mL (≈ 7.76 µM)
Escherichia coli
  MIC: 8 µg/mL (≈ 15.5 µM)
Pseudomonas aeruginosa
  MIC: 16 µg/mL (≈ 31 µM)
Acinetobacter baumannii
  MIC: 16 µg/mL (≈ 31 µM)
Serratia marcescens
  MIC: 16 µg/mL (≈ 31 µM)
Staphylococcus aureus [3]
  MIC: ≤ 0.03 µg/mL
Bacillus subtilis
  MIC: < 0.03 µg/mL
[4]
  IC90: > 100 µM
Staphylococcus aureus [5]
  MIC: ≤ 0.03 µg/mL
[6]
  MIC: 0.5 µg/mL (≈ 0.97 µM)
Staphylococcus aureus [7]
  MIC: 4 µg/mL (≈ 7.76 µM)

## Cc1ccc(C(C)C)cc1Oc1ccc(Cl)cc1NC(=O)c1cc(Cl)ccc1O
[1]
  MIC: 16 µg/mL (≈ 37.2 µM)
Staphylococcus aureus [2]
  MIC: 0.5 µg/mL (≈ 1.16 µM)
Escherichia coli
  MIC: 8 µg/mL (≈ 18.6 µM)
Pseudomonas aeruginosa
  MIC: 16 µg/mL (≈ 37.2 µM)
Acinetobacter baumannii
  MIC: 16 µg/mL (≈ 37.2 µM)
Serratia marcescens
  MIC: 16 µg/mL (≈ 37.2 µM)
Staphylococcus aureus [3]
  MIC: ≤ 0.03 µg/mL
Bacillus subtilis
  MIC: < 0.03 µg/mL
[4]
  IC90: 100 µM
Staphylococcus aureus [5]
  MIC: ≤ 0.03 µg/mL
[6]
  MIC: 0.5 µg/mL (≈ 1.16 µM)
Staphylococcus aureus [7]
  MIC: 0.5 µg/mL (≈ 1.16 µM)
